Screening data: PubChem, several laboratories
TNAP inh noacc = inhibitors of human TNAP without phosphate acceptor; purified TNAP, CDP-star luminescence, 30 min; inhibition, % at 20 µM; AID 1012; 200,000 compounds, 0.26% hits;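 active = tissue-nonspecific alkaline phosphatase inhibition above about 50% at 20 µM in the single-dose screen, limit read from the data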
TNAP inh hi DEA = blocks human TNAP under high phosphate acceptor concentration. purified TNAP, CDP-star luminescence, 1 M DEA. inhibition, % at 20 µM. P05186. 200,000 compounds, 0.03% hits;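 active = over 50% inhibition of tissue-nonspecific alkaline phosphatase at 20 µM in the single-dose screen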
Arbovirus anti = antivirals against arbovirus infection | 200,000 compounds, 0.37% hits | arbovirus infection cell-based antiviral screen | inhibition, % at 10 µM | AID 1251; in the data active = inhibition above about 30%
TNAP act hiacc = increases human TNAP activity under high phosphate acceptor concentration; P05186; purified TNAP, CDP-star luminescence, 1 M DEA, 30 min; active compounds read high; 0 = EDTA background, 1 = DMSO-only activity; activation factor at 20 µM; 200,000 tested, under 10 active;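 active = activation factor at least 2 at 20 µM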
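system = human TNAP | amount = enzyme diluted 1/800 final | reagent = 100 µM CDP-star substrate | signal = luminescent substrate turnover signal | dosing = one dose, 20 µM | benchmarks = EDTA negative control, DMSO positive control | measure = activation factor | timing = 30 min reaction, room temperature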
PKD1 kinase inh = inhibitors of human PKD1 kinase; PKD1 kinase fluorescence polarization assay; AID 797; inhibition, % (no concentration beside the values); 200,000 compounds, 0.056% hits; Q15139; in the data active = inhibition above about 50%
PKD FP artifact = counter-screen for PKD inhibitors: fluorescence polarization interference; PKD1 FP assay interference counter-screen; inhibition, % at 10 µM; shares compounds with PKD1 kinase inh; 85 tested, under 10 active; call rule not given here
Numbers stand for hits; - = inactive; . = not tested or not shown. In the library only some 0.73% were active in any assay of this set; here they are far more common.

SMILES | TNAP inh noacc | TNAP inh hi DEA | Arbovirus anti | TNAP act hiacc | PKD1 kinase inh | PKD FP artifact
COC(=O)c1ccccc1OCC(=O)NC1CCCCC1 | - | - | - | - | 84.9 | -
Cc1cc(Cl)ccc1C(=O)C1CCCN(C(=O)c2ccc3ncccc3c2)C1 (stereo unspecified) | - | - | - | - | - | .
O=C1CC(N2CCN(c3ccccc3F)CC2)C(=O)N1c1ccc(F)cc1 (stereo unspecified) | . | . | . | . | - | .
CCn1c(CSc2ncccn2)nnc1SCC(=O)N1CCc2ccccc21 | - | - | - | - | 99 | -
CCC(=O)Nc1c2c(nn1-c1ccccc1C)CSC2 | - | - | - | - | 81 | -
Cc1cccc(N2C(=O)CC(N3CCN(c4ccccc4)CC3)C2=O)c1 (stereo unspecified) | - | - | - | - | - | .
CCCCCCC(=O)NNC(=O)CC(=O)Nc1ccccc1C(=O)O | - | - | - | - | - | .
O=C1CC(N2CCN(c3ccccc3Cl)CC2)C(=O)N1c1cccc(F)c1 (stereo unspecified) | - | - | - | - | 109 | -
O=C(Nc1nnc(SCc2ccc(F)cc2)s1)c1ccc2c(c1)C(=O)N(c1ccccc1Cl)C2=O | - | - | 43.8 | - | - | .
Cc1n[nH]c(C)c1S(=O)(=O)N1CCN(C(=O)c2ccco2)CC1 | 60.5 | - | - | - | - | .
Clc1ccc(Nc2ccc(-n3ccnc3)nn2)cc1Cl | - | - | - | - | 51.8 | -
COc1cc2nc(-c3ccc(Br)o3)oc(=O)c2cc1OC | - | - | - | - | - | .
CCN1C/C(=C/c2ccc(OC)c(O)c2)C(=O)/C(=C/c2ccc(OC)c(O)c2)C1 | 55.9 | - | - | - | - | .
NNc1ncnc2scc(-c3ccc(Cl)cc3)c12 | - | - | - | - | - | .
CCOc1ccc(C(=O)NC(=S)Nc2ccc(NC(=O)c3ccco3)c(C)c2)cc1[N+](=O)[O-] | - | - | - | - | - | .
NNC(=O)c1cc(-c2ccco2)[nH]n1 | 75.4 | - | - | - | - | .
O=C1CC(N2CCN(c3ccccc3Cl)CC2)C(=O)N1c1ccc(F)cc1 (stereo unspecified) | - | - | - | - | 51 | -
CCOC(=O)COc1c(/C=N\O)cc(Cl)cc1OC | - | - | - | - | - | .
Cc1[nH]c2ccccc2c1N=Nc1ccccc1C(=O)O | - | - | - | - | - | .
Cc1ccccc1-c1nc(CN(C)C(C)c2ccon2)c(C)o1 (stereo unspecified) | - | - | - | - | - | .
CS(=O)(=O)N1CCN(c2ccccc2NC(=O)c2ccc(Br)o2)CC1 | - | - | - | - | 95.9 | -
Cc1nc(Nc2nc3ccccc3o2)nc2c1CCC2 | - | - | - | - | - | .
Cc1nn(-c2nc3ccccc3n2Cc2ccccc2)c2c1C(=O)CC(C)(C)C2 | - | - | - | - | - | .
